Each structure is given as a SMILES string.

For data set [1], the target named is Potassium voltage-gated channel subfamily KQT member 2 (Mus musculus, UniProt Q9Z351). Description: Induced current in Xenopus laevis oocytes expressing cloned mKCNQ2 channels. The format is functional, cell-based, Oocyte. The method in brief: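 Two-electrode voltage clamp of Xenopus laevis oocytes expressing cloned mKCNQ2; outward current at -40 mV expressed as percent of compound-free control; concentration–response fit for EC50, n = 4–7 oocytes.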

Data set [2] can be described thus: Ratio of proximal to distal depolarizations determined in rat at 3 mg/kg. The format is functional. The method in brief:
(§1)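 Rats; cortical spreading depression evoked by 10 min application of crystalline KCl to a small parietal cortex region. Compound given intragastrically in PEG 400 vehicle. Depolarizations counted in proximal and distal leads per animal; proximal/distal ratio calculated per group. Group mean ± SEM; Kruskal–Wallis with Dunn's posttest.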

Data set [3] can be described thus: Ratio of proximal to distal depolarizations determined in rat at 10 mg/kg. The format is functional. The method in brief: as §1
Data set [4] can be described thus: Volume of distribution was determined in dog at 1 mg/kg, iv. Also on record: dose 1 mg/kg, route intravenous. The format is ADME, organism-based, Canis lupus familiaris. The settings on record: in vivo, read-out: Vdss. In a few lines:
(§2)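 Beagle dogs (n = 3), 1 mg/kg iv as a solution in 50% PEG-400/50% H2O; plasma pharmacokinetics giving clearance, half-life and steady-state volume of distribution.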

A short description of data set [5]: tmax determined dog at 3 mg/kg, po. The format is ADME, organism-based, Canis lupus familiaris. Also on record: dose 3 mg/kg, route oral. The settings on record: in vivo. In a few lines:
(§3)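 Beagle dogs (n = 3), oral solution at 3 mg/kg in 50% PEG-400/50% H2O, with iv reference at 1 mg/kg; tmax and oral bioavailability derived.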

Data set [6] can be described thus: tmax determined rat at 11 mg/kg, po. The format is ADME, organism-based. Also on record: dose 11 mg/kg, route oral. As to conditions: in vivo.
Data set [7] is described as follows: Volume of distribution was determined in rat at 5 mg/kg, iv. The format is ADME, organism-based. The arrangement: dose 5 mg/kg, route intravenous. The settings on record: in vivo, read-out: Vdss. In a few lines:
(§4)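 Sprague–Dawley rats (n = 3), 5 mg/kg iv as a solution in 90% PEG-400/10% Tween 80; plasma pharmacokinetics giving clearance, half-life and steady-state volume of distribution.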

Data set [8] has as its target Potassium voltage-gated channel subfamily KQT member 2 (Mus musculus) (UniProt Q9Z351). Description: Threshold for augmenting KCNQ2 current in HEK 293 stable cell line expressing mKCNQ2 channel. As to conditions: HEK293. The format is functional, cell-based. In a few lines: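 HEK 293 cells stably expressing mKCNQ2, voltage-clamped at -40 mV; compound applied by local superfusion at increasing concentrations, then washed with compound-free saline; concentration–response from three cells with logistic fit.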

Data set [9] in a line: Clearance rate determined at 1 mg/kg, iv, in dog. The format is ADME, organism-based, Canis lupus familiaris. Also on record: dose 1 mg/kg. The settings on record: in vivo. In a few lines: as §2
Data set [10] can be described thus: Clearance rate determined at 5 mg/kg, iv, in rat. The arrangement: dose 5 mg/kg. The format is ADME, organism-based. The settings on record: in vivo. The method in brief: as §4
Data set [11] has as its system Rattus norvegicus. Description: Ability to reduce the total number of proximal depolarizations was tested in rat parietal cortex at 3 mg/kg, ig. The format is functional. The settings on record: route intragastric. The method in brief:
as §1

Data set [12] can be described thus: Half-life determined at 5 mg/kg, iv, in rat. Also on record: dose 5 mg/kg. The format is ADME, organism-based. The settings on record: in vivo. The method in brief: as §4
Data set [13] deals with Rattus norvegicus. Description: Ability to reduce the total number of proximal depolarizations was tested in rat parietal cortex at 10 mg/kg, ig. The format is functional. As to conditions: route intragastric. The method in brief:
as §1

A short description of data set [14]: Percentage oral bioavailability determined in dog. The format is ADME, organism-based, Canis lupus familiaris. The settings on record: in vivo, read-out: Bioavailabiility. The method in brief:
as §3

The nature of data set [15]: Concentration determined in rat plasma after 6 hr. The format is ADME, organism-based. In a few lines: (§5)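 Sprague–Dawley rats (n = 3) dosed po at 20 mg/kg as a solution in 100% PEG-400; brain and plasma sampled at 6 h.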
For data set [16], the system named is Rattus norvegicus. Description: Ability to reduce the total number of proximal depolarizations was tested in rat parietal cortex at 30 mg/kg, ig. The format is functional. As to conditions: route intragastric. The method in brief: as §1
In data set [17] the target is Voltage-gated potassium channel, KQT; KCNQ2(Kv7.2)/KCNQ3(Kv7.3) (Homo sapiens, UniProt O43525+O43526). The experiment in a line: Effect on resting membrane potential in SH-SY5Y human neuroblastoma cells expressing native KCNQ channels.
Data set [18] can be described thus: Ratio of proximal to distal depolarizations determined in rat at 30 mg/kg. The format is functional. In a few lines:
as §1

Data set [19] can be described thus: Concentration determined in rat brain after 6 hr. The format is ADME, organism-based. In a few lines: as §5
A short description of data set [20]: Percentage oral bioavailability determined in rat. The format is ADME, organism-based. As to conditions: in vivo, read-out: Bioavailabiility.
The nature of data set [21]: Half-life determined at 1 mg/kg, iv, in dog. As to conditions: in vivo. The format is ADME, organism-based, Canis lupus familiaris. Also on record: dose 1 mg/kg. In a few lines:
as §2

The nature of data set [22]: Ratio of concentration of compound in brain to the concentration in plasma. As to conditions: brain and plasma, B/P ratio.

Potassium voltage-gated channel subfamily KQT member 2 (Mus musculus), sequence (Q9Z351 whole entry, the tested form may be a part): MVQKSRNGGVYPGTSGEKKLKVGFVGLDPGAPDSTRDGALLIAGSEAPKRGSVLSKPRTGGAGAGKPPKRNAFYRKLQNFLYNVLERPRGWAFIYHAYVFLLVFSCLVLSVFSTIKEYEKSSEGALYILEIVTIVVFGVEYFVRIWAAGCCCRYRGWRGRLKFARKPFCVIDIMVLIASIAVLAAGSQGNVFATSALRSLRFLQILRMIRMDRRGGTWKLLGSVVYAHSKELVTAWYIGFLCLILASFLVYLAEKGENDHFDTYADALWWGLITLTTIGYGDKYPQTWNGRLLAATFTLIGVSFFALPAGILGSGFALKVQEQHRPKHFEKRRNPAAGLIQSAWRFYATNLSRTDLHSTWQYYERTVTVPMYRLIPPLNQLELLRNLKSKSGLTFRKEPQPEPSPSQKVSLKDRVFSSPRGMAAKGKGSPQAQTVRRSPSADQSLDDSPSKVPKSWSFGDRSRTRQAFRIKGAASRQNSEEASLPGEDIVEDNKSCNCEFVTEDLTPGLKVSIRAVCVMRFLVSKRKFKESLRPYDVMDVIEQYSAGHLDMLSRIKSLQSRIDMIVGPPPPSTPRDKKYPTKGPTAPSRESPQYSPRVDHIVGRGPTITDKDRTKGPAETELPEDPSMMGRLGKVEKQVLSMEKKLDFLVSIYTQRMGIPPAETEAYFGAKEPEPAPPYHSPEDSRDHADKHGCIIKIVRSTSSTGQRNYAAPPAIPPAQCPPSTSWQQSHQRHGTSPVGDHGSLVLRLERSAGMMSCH
Potassium voltage-gated channel subfamily KQT member 2, sequence (Q9Z351 whole entry): as the sequence (Q9Z351 whole entry, the tested form may be a part) above
Voltage-gated potassium channel, KQT; KCNQ2(Kv7.2)/KCNQ3(Kv7.3), sequence (O43526 whole entry): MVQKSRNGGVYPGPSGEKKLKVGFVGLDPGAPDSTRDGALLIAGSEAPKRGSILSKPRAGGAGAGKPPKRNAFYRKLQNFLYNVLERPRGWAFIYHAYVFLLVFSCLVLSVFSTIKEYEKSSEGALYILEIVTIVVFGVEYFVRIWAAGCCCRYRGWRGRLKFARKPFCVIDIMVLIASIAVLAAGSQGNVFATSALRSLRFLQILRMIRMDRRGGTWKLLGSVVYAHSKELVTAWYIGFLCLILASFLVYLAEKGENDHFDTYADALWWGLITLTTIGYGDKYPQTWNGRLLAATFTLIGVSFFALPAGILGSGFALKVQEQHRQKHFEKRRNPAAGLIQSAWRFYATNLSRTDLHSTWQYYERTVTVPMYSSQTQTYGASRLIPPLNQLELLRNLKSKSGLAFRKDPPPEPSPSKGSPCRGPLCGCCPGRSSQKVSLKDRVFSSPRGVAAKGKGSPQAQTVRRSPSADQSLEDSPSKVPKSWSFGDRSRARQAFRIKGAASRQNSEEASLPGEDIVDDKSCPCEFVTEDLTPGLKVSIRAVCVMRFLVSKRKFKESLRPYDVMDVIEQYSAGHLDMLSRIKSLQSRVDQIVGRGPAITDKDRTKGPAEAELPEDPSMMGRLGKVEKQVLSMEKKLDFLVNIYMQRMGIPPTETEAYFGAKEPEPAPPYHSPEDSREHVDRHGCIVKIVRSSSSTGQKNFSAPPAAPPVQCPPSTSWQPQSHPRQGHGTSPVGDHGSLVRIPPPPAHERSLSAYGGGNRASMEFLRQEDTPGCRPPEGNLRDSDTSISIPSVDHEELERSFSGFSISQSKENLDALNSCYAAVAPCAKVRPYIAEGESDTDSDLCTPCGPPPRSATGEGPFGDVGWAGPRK
Voltage-gated potassium channel, KQT; KCNQ2(Kv7.2)/KCNQ3(Kv7.3), sequence (O43525 whole entry): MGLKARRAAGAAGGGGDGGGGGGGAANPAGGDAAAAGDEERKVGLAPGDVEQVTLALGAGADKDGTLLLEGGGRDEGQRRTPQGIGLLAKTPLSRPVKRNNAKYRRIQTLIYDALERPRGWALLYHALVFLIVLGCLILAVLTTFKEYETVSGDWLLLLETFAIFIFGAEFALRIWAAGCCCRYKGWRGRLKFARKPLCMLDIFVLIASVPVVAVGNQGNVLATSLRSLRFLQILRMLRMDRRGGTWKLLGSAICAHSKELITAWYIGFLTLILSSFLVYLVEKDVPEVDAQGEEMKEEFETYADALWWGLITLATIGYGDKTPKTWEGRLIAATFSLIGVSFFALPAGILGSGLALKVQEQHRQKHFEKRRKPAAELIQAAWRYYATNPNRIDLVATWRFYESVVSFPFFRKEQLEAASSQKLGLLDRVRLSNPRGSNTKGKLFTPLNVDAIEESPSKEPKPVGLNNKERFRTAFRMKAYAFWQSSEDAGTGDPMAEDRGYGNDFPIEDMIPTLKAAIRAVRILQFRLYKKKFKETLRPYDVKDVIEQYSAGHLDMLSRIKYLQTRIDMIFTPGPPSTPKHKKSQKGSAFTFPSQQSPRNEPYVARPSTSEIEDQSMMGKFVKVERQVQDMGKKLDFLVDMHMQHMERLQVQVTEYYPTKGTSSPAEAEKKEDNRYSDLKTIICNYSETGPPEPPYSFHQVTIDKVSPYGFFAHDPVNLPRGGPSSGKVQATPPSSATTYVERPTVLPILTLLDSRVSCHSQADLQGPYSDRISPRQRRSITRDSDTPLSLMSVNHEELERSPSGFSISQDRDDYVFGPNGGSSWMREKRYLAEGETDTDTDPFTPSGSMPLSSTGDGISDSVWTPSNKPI

`C[C@H](NC(=O)/C=C/c1ccccc1)c1cccc(N2CCOCC2)c1`: the EC50 in data set [1] worked out at 6 µM; in data set [17], 0.69 µM. Moreover, the P/D is 1.1 in data set [2], 1.15 in data set [3] and 1.22 in data set [18]. Moreover, the Vd in [4] came out at 3 L/kg; in [7], 2.5 L/kg. Besides, the figures for the Tmax in data set [5] and in [6] were 0.5 h and 5 h, respectively. In addition, in data set [8], the Concentration was 300 nM. In addition, the figures for the clearance in data set [9] and in data set [10] were 12.7 mL/min/kg and 41 mL/min/kg, respectively. Further, the No. of depolarizations in the data set on Rattus norvegicus [11] is 36; in the data set on Rattus norvegicus [13], 25; in the data set with Rattus norvegicus [16], 23. The half-life in data set [12] is 2.1 h; in data set [21], 3 h. Also, the bioavailability in [14] is 100%; in [20] it was 93%. The concentration at 6 h was determined as 804 ng/mL in data set [15] and 631 ng/g in data set [19]. Moreover, the Kp in data set [22] is 0.78.
